Results from ChEMBL document CHEMBL1909525, “Synthesis and anticonvulsant activity of novel 2,6-diketopiperazine derivatives. Part 1: perhydropyrrole[1,2-a]pyrazines” (Eur J Med Chem, 2011).
Activity calls are given as the source filed them. The rule behind the calls is not given here.

Experiments:
[1] = tested on: Mus musculus; assay: Neurotoxicity in albino Carworth Farms No.1 mouse assessed as motor impairment at 30 mg/kg, ip after 0.5 hrs by rotarod test; format: toxicity, organism-based; parameters: dose 30 mg/kg, route intraperitoneal; details: in vivo
Procedure, shortened: (§1)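 Rotorod neurotoxicity in mice at 6 r.p.m. Compound given i.p. (30, 100, 300 mg/kg) in 0.5% methylcellulose; tested at 30 min and 4 h. Impairment is inability to keep equilibrium on the rod for a given time; scored as impaired/tested.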

[2] = tested on: Mus musculus; assay: Neurotoxicity in albino Carworth Farms No.1 mouse assessed as motor impairment at 100 mg/kg, ip after 0.5 hrs by rotarod test; format: toxicity, organism-based; parameters: dose 100 mg/kg, route intraperitoneal; details: in vivo; procedure, shortened: as §1
[3] = tested on: Mus musculus; assay: Neurotoxicity in albino Carworth Farms No.1 mouse assessed as motor impairment at 300 mg/kg, ip after 0.5 hrs by rotarod test; format: toxicity, organism-based; parameters: dose 300 mg/kg, route intraperitoneal; details: in vivo; procedure, shortened: as §1
[4] = tested on: Mus musculus; assay: Anticonvulsant activity in albino Carworth Farms No.1 mouse assessed as protection against subcutaneous metrazol-induced seizure at 30 mg/kg, ip after 0.5 hrs; format: functional, organism-based; parameters: dose 30 mg/kg
Procedure, shortened: (§2)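 Mouse scMET test. Compound given i.p. (30, 100 or 300 mg/kg) in 0.5% methylcellulose. Pentylenetetrazole 85 mg/kg (CD97) given s.c. at 0.5 or 4 h, then mice observed for 30 min. Protection is absence of clonic spasms; scored as protected/tested.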

[5] = tested on: Mus musculus; assay: Anticonvulsant activity in albino Carworth Farms No.1 mouse assessed as protection against subcutaneous metrazol-induced seizure at 30 mg/kg, ip after 4 hrs; format: functional, organism-based; parameters: dose 30 mg/kg; procedure, shortened: as §2
[6] = tested on: Mus musculus; assay: Anticonvulsant activity in albino Carworth Farms No.1 mouse assessed as protection against subcutaneous metrazol-induced seizure at 100 mg/kg, ip after 0.5 hrs; format: functional, organism-based; parameters: dose 100 mg/kg; procedure, shortened: as §2
[7] = tested on: Mus musculus; assay: Anticonvulsant activity in albino Carworth Farms No.1 mouse assessed as protection against subcutaneous metrazol-induced seizure at 100 mg/kg, ip after 4 hrs; format: functional, organism-based; parameters: dose 100 mg/kg; procedure, shortened: as §2
[8] = tested on: Mus musculus; assay: Anticonvulsant activity in albino Carworth Farms No.1 mouse assessed as protection against subcutaneous metrazol-induced seizure at 300 mg/kg, ip after 0.5 hrs; format: functional, organism-based; parameters: dose 300 mg/kg; procedure, shortened: as §2
[9] = tested on: Mus musculus; assay: Anticonvulsant activity in albino Carworth Farms No.1 mouse assessed as protection against subcutaneous metrazol-induced seizure at 300 mg/kg, ip after 4 hrs; format: functional, organism-based; parameters: dose 300 mg/kg; procedure, shortened: as §2
[10] = tested on: Mus musculus; assay: Anticonvulsant activity in ip dosed albino Carworth Farms No.1 mouse assessed as protection against maximal electroshock-induced seizure after 0.25 hrs; format: functional; details: albino Carworth Farms No.1, ip
Procedure, shortened: (§3)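 Mouse quantification at the time of peak effect, compound given i.p. in 0.5% methylcellulose. Groups of at least eight mice received varied doses until at least two points fell between 100 and 0% response. ED50 (MES, scMET) and TD50 (rotorod) with 95% CI by probit analysis (Finney). PI = TD50/ED50 MES.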

[11] = tested on: Mus musculus; assay: Anticonvulsant activity in ip dosed albino Carworth Farms No.1 mouse assessed as protection against subcutaneous metrazol-induced seizure after 0.25 hrs; format: functional; details: albino Carworth Farms No.1, 0.25 h; procedure, shortened: as §3
[12] = Neurotoxicity in ip dosed albino Carworth Farms No.1 mouse assessed as motor impairment after 0.25 hrs by rotarod test; format: toxicity, organism-based; details: Carworth Farms No.1 (albino), in vivo
Procedure, shortened: (§4)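 Mouse quantification at the time of peak effect, compound given i.p. in 0.5% methylcellulose. Groups of at least eight mice received varied doses until at least two points fell between 100 and 0% response. PI = TD50/ED50 MES.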

[13] = organism: Mus musculus; assay: Protective index, ratio of TD50 for albino Carworth Farms No.1 mouse to ED50 for albino Carworth Farms No.1 mouse by maximal electroshock-induced seizure test; format: functional; procedure, shortened: as §4
[14] = tested on: Mus musculus; assay: Anticonvulsant activity in ip dosed albino Carworth Farms No.1 mouse assessed as time needs to show peak effect for protection against maximal electroshock-induced seizure; format: functional
[15] = tested on: Rattus norvegicus; assay: Toxicity in albino Sprague-Dawley rat pilocarpine-induced status epilepticus model assessed as change in body weight in protected rat at 600 mg/kg, ip measured after 24 hrs of time from first stage 3 seizures; format: organism-based; parameters: dose 600 mg/kg, route intraperitoneal; details: in vivo
Procedure, shortened: (§5)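 Pilocarpine-induced status prevention in male albino Sprague-Dawley rats (150–180 g). Compound given i.p. and followed by a pilocarpine challenge. Animals were sorted as protected or non-protected, and average body weight change (g) ± S.E.M. was recorded for each group.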

[16] = tested on: Rattus norvegicus; assay: Toxicity in albino Sprague-Dawley rat pilocarpine-induced status epilepticus model assessed as change in body weight in non-protected rat at 600 mg/kg, ip measured after 24 hrs of time from first stage 3 seizures; format: organism-based; parameters: dose 600 mg/kg, route intraperitoneal; details: in vivo; procedure, shortened: as §5
[17] = tested on: Mus musculus; assay: Anticonvulsant activity in albino Carworth Farms No.1 mouse assessed as protection against maximal electroshock-induced seizure at 30 mg/kg, ip after 0.5 hrs; format: functional, organism-based; parameters: dose 30 mg/kg
Procedure, shortened: (§6)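 Mouse MES test with compound given i.p. (30, 100 or 300 mg/kg) in 0.5% methylcellulose; tested at 0.5 and 4 h. Corneal stimulus of 50 mA at 60 Hz for 0.2 s, electrodes primed with 0.5% butacaine in 0.9% NaCl. Protection is abolition of hindlimb tonic extension; scored as protected/tested.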

[18] = tested on: Mus musculus; assay: Anticonvulsant activity in albino Carworth Farms No.1 mouse assessed as protection against maximal electroshock-induced seizure at 30 mg/kg, ip after 4 hrs; format: functional, organism-based; parameters: dose 30 mg/kg; procedure, shortened: as §6
[19] = tested on: Mus musculus; assay: Anticonvulsant activity in albino Carworth Farms No.1 mouse assessed as protection against maximal electroshock-induced seizure at 100 mg/kg, ip after 0.5 hrs; format: functional, organism-based; parameters: dose 100 mg/kg; procedure, shortened: as §6
[20] = tested on: Mus musculus; assay: Anticonvulsant activity in albino Carworth Farms No.1 mouse assessed as protection against maximal electroshock-induced seizure at 100 mg/kg, ip after 4 hrs; format: functional, organism-based; parameters: dose 100 mg/kg; procedure, shortened: as §6
[21] = tested on: Mus musculus; assay: Anticonvulsant activity in albino Carworth Farms No.1 mouse assessed as protection against maximal electroshock-induced seizure at 300 mg/kg, ip after 0.5 hrs; format: functional, organism-based; parameters: dose 300 mg/kg; procedure, shortened: as §6
[22] = tested on: Mus musculus; assay: Anticonvulsant activity in albino Carworth Farms No.1 mouse assessed as protection against maximal electroshock-induced seizure at 300 mg/kg, ip after 4 hrs; format: functional, organism-based; parameters: dose 300 mg/kg; procedure, shortened: as §6
[23] = tested on: Mus musculus; assay: Neurotoxicity in albino Carworth Farms No.1 mouse assessed as motor impairment at 30 mg/kg, ip after 4 hrs by rotarod test; format: toxicity, organism-based; parameters: dose 30 mg/kg, route intraperitoneal; details: in vivo; procedure, shortened: as §1
[24] = tested on: Mus musculus; assay: Neurotoxicity in albino Carworth Farms No.1 mouse assessed as motor impairment at 300 mg/kg, ip after 4 hrs by rotarod test; format: toxicity, organism-based; parameters: dose 300 mg/kg, route intraperitoneal; details: in vivo; procedure, shortened: as §1
[25] = tested on: Rattus norvegicus; assay: Anticonvulsant activity in albino Sprague-Dawley rat assessed as protection against pilocarpine-induced status epilepticus at 600 mg/kg, ip measured after time from first stage 3 seizures; format: functional, organism-based; parameters: dose 600 mg/kg
Procedure, shortened: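 Male albino Sprague-Dawley rats (150–180 g) given compound i.p., then a pilocarpine challenge dose immediately (0 min) or 30 min after treatment. Outcome scored as protection or no protection from epileptic seizures, reported as number protected/number tested.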

[26] = tested on: Mus musculus; assay: Toxicity in albino Carworth Farms No.1 mouse assessed as death following tonic extension at 300 mg/kg, ip after 0.5 hrs by rotarod test; format: organism-based; parameters: dose 300 mg/kg, route intraperitoneal; details: in vivo
Procedure, shortened: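 Mice (18–25 g) were given 30, 100 or 300 mg/kg i.p. in 0.5% (v/v) aqueous methylcellulose. Neurotoxicity was checked on a 6 r.p.m. rotorod 30 min and 4 h after dosing and scored as inability to keep equilibrium. Death following tonic extension and sedation were recorded as observations (number of animals/number tested).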

[27] = tested on: Mus musculus; assay: Toxicity in albino Carworth Farms No.1 mouse subcutaneous metrazol-induced seizure model assessed as myoclonic jerk at 300 mg/kg, ip after 0.5 hrs; format: organism-based; parameters: dose 300 mg/kg; details: in vivo, sc

| SMILES | Activity [1] | Activity [2] | Activity [3] | Activity [4] | Activity [5] | Activity [6] | Activity [7] | Activity [8] | Activity [9] | Activity [17] | Activity [18] | Activity [19] | Activity [20] | Activity [21] | Activity [22] | Activity [23] | Activity [24] | also measured |
| --- | --- | --- | --- | --- | --- | --- | --- | --- | --- | --- | --- | --- | --- | --- | --- | --- | --- | --- |
| Cl.O=C1[C@H](c2ccccc2)N2CCC[C@H]2C(=O)N1CCc1ccccc1 | Non-toxic | Non-toxic | Non-toxic | inactive | inactive | inactive | inactive | inactive | inactive | inactive | inactive | Active | inactive | Active | Active | Non-toxic | Non-toxic | ED50 [10]: 80.6 mg/kg; ED50 [11]: > 200 mg/kg; TD50 at 0.25 h [12]: 178 mg/kg; Ratio TD50/ED50 [13]: 2.2; Time [14]: 0.25 h; Activity [15]: -10 g; Activity [16]: -18.8 g; Activity [25]: inactive |
| Cl.O=C1CN2CCC[C@H]2C(=O)N1CCc1ccccc1 | Non-toxic | Non-toxic | Toxic | inactive | inactive | inactive | inactive | Active | inactive | inactive | inactive | inactive | inactive | Active | Active | Non-toxic | Non-toxic | Activity [26]: Toxic; Activity [27]: Toxic |
